# ChEMBL document CHEMBL1141333, “Molecular-targeted antitumor agents. 15. Neolamellarins from the marine sponge Dendrilla nigra inhibit hypoxia-inducible factor-1 activation and secreted vascular endothelial growth factor production in breast tumor cells” (J Nat Prod, 2007)
# Active and inactive are the calls of the source. No cut-off for these calls is given here.
# Legend:
# T47D [1] = assay: Inhibition of 1,10-phenanthroline-induced VEGF protein level in T47D cells at 10 uM by ELISA; type: functional, Homo sapiens; design: scale not given: the % may be the effect or the level left
# Procedure, shortened: (§1)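 Exponentially grown T47D cells were exposed to compound for 16 h under hypoxia (1% O2) or 1,10-phenanthroline (10 μM). Secreted VEGF in conditioned media was measured by ELISA. Cells were lysed and lysate protein was measured by Micro BCA; VEGF was normalized to lysate protein. Triplicate wells, mean ± SD.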
# T47D [2] = assay: Inhibition of hypoxia-induced VEGF protein level in T47D cells at 10 uM by ELISA; type: functional, Homo sapiens; design: scale not given: the % may be the effect or the level left; procedure, shortened: as §1
# T47D [3] = assay: Antiproliferative activity against human T47D cells under normoxic conditions at 10 uM after 48 hrs; type: functional
# Procedure, shortened: (§2)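 T47D proliferation/viability measured by Neutral Red; % inhibition = [1 − OD540(treated)/OD540(control)] × 100. Hypoxic exposure was 1% O2 for 16 or 48 h, with compounds at up to 10 μM. Normoxic incubation was 48 h. Compounds were dissolved as 4 mM DMSO stocks.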
# [4] = Inhibition of HIF1 activation in T47D cells by reporter gene assay; type: cell-based; settings: Homo sapiens
# Procedure, shortened: (§3)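 Transfected T47D luciferase reporter for HIF-1. HIF-1 was induced either by hypoxia (1% O2) or by 1,10-phenanthroline (10 μM) during compound treatment. Luciferase activity was read out and concentration-response was tested at 1, 3 and 10 μM. Compounds came from 4 mM DMSO stocks. Emetine at 1 μM was the positive control.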
# T47D [5] = assay: Antiproliferative activity against human T47D cells under hypoxic conditions upto 10 uM after 16 to 48 hrs by neutral red assay; type: functional; procedure, shortened: as §2
# [6] = Inhibition of 1,10-phenanthroline-induced HIF1 activation in T47D cells by reporter gene assay; type: cell-based; settings: Homo sapiens; procedure, shortened: as §3
# T47D [7] = assay: Inhibition of HIF1 activation in T47D cells at 10 uM by reporter gene assay; type: cell-based; settings: Homo sapiens; procedure, shortened: as §3
# T47D [8] = assay: Inhibition of hypoxia-induced VEGF protein level in T47D cells at 3 uM by ELISA; type: functional, cell-based; settings: Homo sapiens; procedure, shortened: as §1
# T47D [9] = assay: Antiproliferative activity against human T47D cells under normoxic conditions at 1 uM after 48 hrs; type: functional; procedure, shortened: as §2
# T47D [10] = assay: Antiproliferative activity against human T47D cells under normoxic conditions after 48 hrs; type: functional, cell-based; procedure, shortened: as §2
# T47D [11] = assay: Inhibition of 1,10-phenanthroline-induced HIF1 activation in T47D cells at 10 uM by reporter gene assay; type: cell-based; design: scale not given: the % may be the effect or the level left; settings: Homo sapiens; procedure, shortened: as §3
IC50 [4],IC50 [6],SMILES,Activity (T47D [1]),Activity (T47D [2]),Activity (T47D [3]),Activity (T47D [5]),inhibition (T47D [7]),Activity (T47D [8]),Activity (T47D [9]),Activity (T47D [10]),Activity (T47D [11])
1.9 µM,3.7 µM,O=C(C(O)c1ccc(O)cc1)n1cc(-c2ccc(O)cc2)c(-c2ccc(O)cc2)c1 (racemic) [7-(R/S)-HYDROXYLAMELLARIN A],33%,87%,34%,<20%,98%,inactive,-8%,,
,,O=C(Cc1ccc(O)cc1)N1C(=O)C(c2ccc(O)cc2)=C(c2ccc(O)cc2)C1O (stereo unspecified) [5-HYDROXYNEOLAMELLARIN B],,,,<20%,22%,,,inactive,33%
,,O=C(Cc1ccc(O)cc1)n1cc(-c2ccc(O)cc2)c(-c2ccc(O)cc2)c1 [NEOLAMELLARIN A],,,,<20%,26%,,,inactive,58%
,,O=C(Cc1ccc(O)cc1)N1CC(c2ccc(O)cc2)=C(c2ccc(O)cc2)C1=O [NEOLAMELLARIN B],,,,<20%,23%,,,inactive,42%
